Only some compounds are listed: those with a hit (about 4% of all), similar ones and a draw of the others.
Measles CPE: compounds protecting cells from measles virus cytopathic effect, primary screen, measles RdRp inhibitor project, single point, MLSMR library, absorbance | Measles virus-infected cells, CPE protection | protection (pct of control), % at 4 µM | actives 1.5% (n = 140,000); in the data active = protection mostly above about 24%, no sharp cut-off; inactive = mostly below about 26%
Insulin prom inh: inhibitors of insulin promoter-driven GFP, primary screen, imaging, TRM-6 cells (human fetal islet line), eGFP reporter, cell count; reporter expression induced with tamoxifen; inhibition, % at 2 µM; actives 0.9% (n = 130,000);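 active = inhibition above the mean plus 3 SD, with well images judged a real hit on visual review, cut at about 60% in these data, passing the limit was not always enough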
Yeast lifespan up: compounds extending yeast replicative lifespan, primary screen, S. cerevisiae, OD615 | S. cerevisiae growth with nicotinamide; deaD strain in restrictive glucose medium | actives 0.68% (n = 130,000) | inhibition of the nicotinamide effect, % at 10 µM;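 active = inhibition above a set limit, placed 3 SD over the median of all compounds, cut at about 26% in these data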
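Assay system: DeaD-strain S. cerevisiae. Medium: CSMM-D glucose medium, restrictive. Reagent: nicotinamide, 1.5 mM, co-present with compound. Compound: 10 µM single point, 0.25% DMSO. Schedule: culture preincubation 4 h, compound exposure 48 h, both 30 °C. Detection: absorbance at 615 nm.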
MDM2 E3 inh: MDM2-luciferase reporter signal enhancers, primary screen, MDM2 E3 ligase inhibitor project, cell-based, luminescence, 1536-well; E3 ubiquitin-protein ligase Mdm2 (Homo sapiens), Q00987; cell-based MDM2 ubiquitination luciferase reporter, 2 h; 0 = plate control, 100 = twice control, blank-subtracted; signal enhancement, % at 5 µM; actives 0.11% (n = 210,000);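 active = signal enhancement of 30% or more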;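 note: luminescence tracks abundance of the self-degrading MDM2-luciferase fusion protein; higher signal means inhibition of MDM2 E3 ligase activity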
Target sequence (Q00987 whole entry, looked up, the tested form may be a part): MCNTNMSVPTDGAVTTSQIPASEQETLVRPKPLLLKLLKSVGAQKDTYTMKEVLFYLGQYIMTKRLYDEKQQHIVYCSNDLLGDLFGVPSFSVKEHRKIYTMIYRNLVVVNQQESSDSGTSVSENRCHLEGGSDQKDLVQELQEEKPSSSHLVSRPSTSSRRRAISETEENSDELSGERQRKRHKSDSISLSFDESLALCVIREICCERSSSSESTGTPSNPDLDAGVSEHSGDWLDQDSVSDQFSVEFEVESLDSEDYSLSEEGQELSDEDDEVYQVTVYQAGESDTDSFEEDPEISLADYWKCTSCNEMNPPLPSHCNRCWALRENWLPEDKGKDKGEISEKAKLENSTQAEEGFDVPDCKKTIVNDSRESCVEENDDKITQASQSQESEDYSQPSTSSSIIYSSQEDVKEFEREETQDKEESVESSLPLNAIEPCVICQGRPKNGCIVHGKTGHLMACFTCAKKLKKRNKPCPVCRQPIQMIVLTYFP
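Buffer or medium: Cells held in DMEM | Assay system: Stable mammalian line carrying autodegrading MDM2–luciferase fusion reporter | Quantity: 2000 cells/well | Times: 4 h settle plus 2 h compound, 37 °C | Doses: One concentration, 5 µM, with 0.2% DMSO | Technique: Luminescence with SteadyLite reagent, 15 min at room temperature | Benchmarks: Plate controls and plate blanks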
BB579 growth dn: growth inhibitors of yeast BB579 in restrictive medium, primary screen, yeast lifespan-shortening project, S. cerevisiae; inhibition, % at 10 µM; actives 0.51% (n = 140,000); OD615, 48 h;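 active = inhibition above a set limit, 3 SD over the mean compound inhibition, cut at about 44% in these data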
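Test system: Saccharomyces cerevisiae DeaD strain BB579, replicative lifespan model yeast | Buffer or medium: Restrictive CSMM-D medium | Doses: One dose, 10 µM compound with 0.25% DMSO | Incubation: 48 h exposure, 30 °C | Detection: Culture absorbance at 615 nm | Control set: Amphotericin B at 10 µg/mL as positive control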
RAM network inh: inhibitors of the yeast RAM network, primary screen, dse1pr::URA3 reporter, 5-FOA selection; S. cerevisiae dse1pr::URA3 reporter, 5-FOA growth OD615, 2 d; analog-sensitive cbk1-as2 kinase mutant strain; inhibition, % at 50 µM; actives 1.8% (n = 190,000); AID 868, 2007;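 active = inhibition above a set limit, 3 SD over mean compound inhibition, cut at about 8.4% in these data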;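 note: inhibition rescues growth on 5-FOA so higher OD means more RAM inhibition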
Hits are given with their value.

CS(=O)(=O)Nc1nc2n(n1)C(c1ccc(F)cc1)CC(c1ccccc1)N2 (stereo not drawn) was read as MDM2 E3 inh inactive.
For CCn1c(-c2cccs2)nc2ccccc21 the results were Measles CPE inactive, Insulin prom inh inconclusive, MDM2 E3 inh inactive, BB579 growth dn inactive and RAM network inh inactive.
CCOc1ccccc1-c1nc(-c2cccc(Br)c2)no1 was read as Measles CPE inactive, Insulin prom inh inactive, Yeast lifespan up inactive, MDM2 E3 inh inactive, BB579 growth dn inactive and RAM network inh 8.7.
`CCN1C/C(=C/c2ccc(OC)c(O)c2)C(=O)/C(=C/c2ccc(OC)c(O)c2)C1` gave MDM2 E3 inh 49.6 and RAM network inh inactive.
For COc1ccccc1CN1CC(C(=O)NCc2cccnc2)CC1=O (stereo not drawn) the results were Measles CPE inactive, Insulin prom inh inactive, Yeast lifespan up inactive, MDM2 E3 inh inactive, BB579 growth dn inactive and RAM network inh inactive.
For CC(C)(C)c1cc(C(F)(F)F)c(C#N)c(=O)[nH]1 the results were Measles CPE inactive, Insulin prom inh inactive, Yeast lifespan up inactive, MDM2 E3 inh inactive, BB579 growth dn inactive and RAM network inh inactive.
CC1Cc2ccccc2N1C(=O)CSc1nnnn1Cc1ccccc1 (stereo not drawn) was read as Measles CPE inactive, Insulin prom inh inactive, Yeast lifespan up inactive, MDM2 E3 inh inactive, BB579 growth dn inactive and RAM network inh 8.7.
`CS(=O)(=O)NCC(c1ccco1)N1CCN(c2ccc(F)cc2)CC1` (stereo not drawn) gave Measles CPE 63, Yeast lifespan up inactive, MDM2 E3 inh inactive, BB579 growth dn inactive and RAM network inh inactive.
For Cc1nnc(N2CCN(c3ccccc3)CC2)c2nn(-c3ccccc3F)c(C)c12 the results were Insulin prom inh inactive.
`O=C(O)Cc1ccc2sc(-c3ccccc3)nc2c1` gave Measles CPE inactive, Insulin prom inh inactive, Yeast lifespan up inactive, MDM2 E3 inh inactive, BB579 growth dn 49 and RAM network inh inactive.
`CCc1ccc(C(=O)NC(CCSC)C(=O)O)cc1` (stereo not drawn) gave Measles CPE inactive, Insulin prom inh inactive, Yeast lifespan up inactive, MDM2 E3 inh inactive, BB579 growth dn inactive and RAM network inh inactive.
Cc1nn2c(C(F)(F)F)cc(-c3ccc(Cl)cc3)nc2c1C(=O)N1CCOCC1 was read as Measles CPE inactive, Insulin prom inh 78.6, Yeast lifespan up inactive, MDM2 E3 inh inactive, BB579 growth dn inactive and RAM network inh inactive.
`CSc1ncccc1C(=O)OCC(=O)Nc1cc(C(F)(F)F)ccc1N1CCOCC1` gave Yeast lifespan up inactive, MDM2 E3 inh inactive, BB579 growth dn inactive and RAM network inh inactive.
`COc1ccccc1N1CCN(C(=O)COc2ccc(S(=O)(=O)NC(C)(C)C)cc2)CC1` gave MDM2 E3 inh inactive and RAM network inh inactive.
For COc1ccc(-c2noc(-c3ccccc3-c3ccccc3)n2)cc1OC the results were Measles CPE inactive, Insulin prom inh inactive, Yeast lifespan up inactive, MDM2 E3 inh inactive, BB579 growth dn inactive and RAM network inh 11.
Screening CC(Oc1ccc(Cl)cc1Cl)C(=O)NC1=NN(c2ccccc2)C(=O)C1 (stereo not drawn) returned Measles CPE inactive, Yeast lifespan up inactive, MDM2 E3 inh inactive, BB579 growth dn 98 and RAM network inh inactive.
For CN(C(=O)COC(=O)CNC(=O)c1sc2ccccc2c1Cl)c1ccccc1 the results were Measles CPE inactive, Insulin prom inh inactive, Yeast lifespan up inactive, MDM2 E3 inh inactive, BB579 growth dn inactive and RAM network inh inactive.
Screening COC(=O)c1sccc1N/N=C/c1cccc(OC)c1O returned Measles CPE inactive, Insulin prom inh inactive, Yeast lifespan up inactive, MDM2 E3 inh inactive, BB579 growth dn inactive and RAM network inh inactive.
O=S(=O)(CCN1C=CC(C(F)(F)F)=NCC1)c1ccc(Cl)cc1Cl was read as MDM2 E3 inh inactive.
For O=C1CC(N2CCSCC2)C(=O)N1CCc1ccccc1 (stereo not drawn) the results were Measles CPE inactive, Insulin prom inh inactive, Yeast lifespan up inactive, MDM2 E3 inh inactive, BB579 growth dn inactive and RAM network inh inactive.
Screening COc1ccc(C(=O)N/C(=C\c2cccc3ccccc23)C(=O)NCCc2c[nH]c3ccccc23)cc1OC returned Measles CPE inactive, Insulin prom inh inactive, Yeast lifespan up inactive, MDM2 E3 inh inactive, BB579 growth dn inactive and RAM network inh 8.8.
For Cc1cccc(Nc2nc(N)nc(CN3CCC(C)CC3)n2)c1C the results were Measles CPE inactive, Insulin prom inh 100, MDM2 E3 inh inactive, BB579 growth dn inactive and RAM network inh inactive.
`OCCN1CCN(Cc2cc(Cl)c3cccnc3c2O)CC1` gave Measles CPE inactive, Insulin prom inh inactive, Yeast lifespan up inactive, MDM2 E3 inh inactive, BB579 growth dn inactive and RAM network inh inactive.
COCCNC(=O)c1ccc(N(C)S(=O)(=O)c2ccc(OC)c(OC)c2)cc1 was read as Measles CPE 67.8, Insulin prom inh inactive, Yeast lifespan up inactive, MDM2 E3 inh inactive, BB579 growth dn inactive and RAM network inh inactive.
For O=C(Nc1ccc(Cl)cc1)c1cc(S(=O)(=O)N2CCOCC2)cs1 the results were Measles CPE 78.3, Insulin prom inh inactive, Yeast lifespan up inactive, MDM2 E3 inh inactive, BB579 growth dn inactive and RAM network inh inactive.
CC1(C)CC(=O)C2=C(C1)NC(=O)CC2c1ccc(N(CCC#N)CCC#N)cc1 (stereo not drawn) was read as Measles CPE inactive, Yeast lifespan up inactive, MDM2 E3 inh inactive, BB579 growth dn inactive and RAM network inh inactive.
`Cc1noc(/C=C/c2ccc(-c3ccccc3Cl)o2)c1[N+](=O)[O-]` gave Measles CPE inactive, Yeast lifespan up inactive, MDM2 E3 inh inactive, BB579 growth dn inactive and RAM network inh 8.9.
For Cn1c(=O)[nH]c2ccc([N+](=O)[O-])nc21 the results were Measles CPE inactive, Insulin prom inh inactive, Yeast lifespan up inactive, MDM2 E3 inh inactive, BB579 growth dn inactive and RAM network inh inactive.
O=C(NNC(=O)c1cccc2ccccc12)c1ccc2c(c1)OCO2 was read as MDM2 E3 inh inactive.
`O=c1nc2ccccc2c2n1CC(CN1CCN(c3ccccc3F)CC1)N2` (stereo not drawn) gave Measles CPE inactive, Insulin prom inh inactive, Yeast lifespan up inactive, MDM2 E3 inh inactive, BB579 growth dn inactive and RAM network inh inactive.
Screening Oc1c(Cl)cc(Cl)c2cccnc12 returned Insulin prom inh inactive, MDM2 E3 inh inactive and RAM network inh inactive.
Screening CCN(c1ccccc1)c1ncnc2c1cnn2-c1ccccc1 returned Measles CPE 48.8, Yeast lifespan up inactive, MDM2 E3 inh inactive, BB579 growth dn inactive and RAM network inh inactive.
`CCCCNC(=S)N/N=C/C1=CCC2CC1C2(C)C` (stereo not drawn) gave Measles CPE inactive, Insulin prom inh inactive, Yeast lifespan up inactive, MDM2 E3 inh inactive, BB579 growth dn inactive and RAM network inh 8.6.

High-throughput results deposited in PubChem BioAssay by several laboratories.
